# Source: PubChem BioAssay
# In the library only some 3.3% were active in any assay of this set; here they are far more common.
# NFkB transloc inh = inhibitors of IL-1B driven NFkB p65 nuclear import, primary screen, imaging, HUVEC, IL-1B stimulus, high-content imaging. HUVEC IL-1B NFkB p65 nuclear translocation imaging. inhibition, % at 2 µM. hit rate 0.43% among 94,000. AID 796, 2007;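 active means inhibition above about 30% together with a positive call from visual inspection of the well image, limit read from the data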;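 further: nuclear over cytoplasmic p65 intensity ratio measured by imaging; 0% = IL-1B stimulated DMSO wells and 100% = unstimulated DMSO wells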
# Rev-RRE block = HIV-1 Rev-RRE binding inhibitors, primary screen, biochemical, FRET, protein-RNA interaction. P05866. Rev peptide-RRE RNA binding. inhibition, % at 8 µM. hit rate 0.79% among 97,000. AID 704, 2007;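 active means inhibition above the screen-wide mean plus 3 SD, cut at about 35% in these data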;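 further: 0% = median DMSO wells and 100% = median Neomycin B control wells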
#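 Assay system: Labelled RRE RNA duplex and labelled Rev peptide | Times: 5 min preincubation and 15 min binding, 25 °C | Detection: FRET, ex 480 nm, em 540 and 671 nm | Evaluation: % inhibition of FRET ratio versus controls | Benchmarks: DMSO wells as 0% and neomycin B wells as 100% inhibition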
# IL1B NFkB pot = enhancers of NFkB p65 translocation in HUVEC – imaging, IL-1B stimulus, high-content imaging, primary screen; AID 819, 2007; activation, % at 2 µM; HUVEC IL-1B NFkB p65 nuclear translocation imaging; hit rate 0.3% among 94,000;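 active means activation above 40%, about the mean plus 3 SD, also judged a hit on visual image review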;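 further: percent activation is computed from the nuclear over cytoplasmic p65 intensity ratio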
# HUVEC tox IL1B = cytotoxicity in IL-1B stimulated HUVEC, primary screen, cytotoxicity control for IL-1B NFkB translocation project, imaging, Hoechst nuclear count, IL-1B stimulus | cell count reduction, % at 2 µM | HUVEC cell count loss | hit rate 0.41% among 94,000;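 active means cell count reduction more than 3 SD above the screen-wide mean, cut at about 70% in these data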;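 further: normalized per plate to untreated control cells as the no-loss baseline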
# Measles CPE = compounds protecting cells from measles virus cytopathic effect, primary screen, measles RdRp inhibitor project, single point, MLSMR library, absorbance. hit rate 1.5% among 140,000. AID 841, 2007. protection (pct of control), % at 4 µM. Measles virus-infected cells, CPE protection; in the data active means protection mostly above about 24%, no sharp cut-off; inactive means mostly below about 26%
# FAK inh = FAK kinase inhibitors, primary screen, biochemical; biochemical FAK kinase activity assay; inhibition, %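 (tested at 7 µM)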; hit rate 0.84% among 97,000; in the data active means inhibition above about 19%;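 further: 0% = DMSO and 100% = reference compound high control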
# Target sequence (Q05397 whole entry, looked up): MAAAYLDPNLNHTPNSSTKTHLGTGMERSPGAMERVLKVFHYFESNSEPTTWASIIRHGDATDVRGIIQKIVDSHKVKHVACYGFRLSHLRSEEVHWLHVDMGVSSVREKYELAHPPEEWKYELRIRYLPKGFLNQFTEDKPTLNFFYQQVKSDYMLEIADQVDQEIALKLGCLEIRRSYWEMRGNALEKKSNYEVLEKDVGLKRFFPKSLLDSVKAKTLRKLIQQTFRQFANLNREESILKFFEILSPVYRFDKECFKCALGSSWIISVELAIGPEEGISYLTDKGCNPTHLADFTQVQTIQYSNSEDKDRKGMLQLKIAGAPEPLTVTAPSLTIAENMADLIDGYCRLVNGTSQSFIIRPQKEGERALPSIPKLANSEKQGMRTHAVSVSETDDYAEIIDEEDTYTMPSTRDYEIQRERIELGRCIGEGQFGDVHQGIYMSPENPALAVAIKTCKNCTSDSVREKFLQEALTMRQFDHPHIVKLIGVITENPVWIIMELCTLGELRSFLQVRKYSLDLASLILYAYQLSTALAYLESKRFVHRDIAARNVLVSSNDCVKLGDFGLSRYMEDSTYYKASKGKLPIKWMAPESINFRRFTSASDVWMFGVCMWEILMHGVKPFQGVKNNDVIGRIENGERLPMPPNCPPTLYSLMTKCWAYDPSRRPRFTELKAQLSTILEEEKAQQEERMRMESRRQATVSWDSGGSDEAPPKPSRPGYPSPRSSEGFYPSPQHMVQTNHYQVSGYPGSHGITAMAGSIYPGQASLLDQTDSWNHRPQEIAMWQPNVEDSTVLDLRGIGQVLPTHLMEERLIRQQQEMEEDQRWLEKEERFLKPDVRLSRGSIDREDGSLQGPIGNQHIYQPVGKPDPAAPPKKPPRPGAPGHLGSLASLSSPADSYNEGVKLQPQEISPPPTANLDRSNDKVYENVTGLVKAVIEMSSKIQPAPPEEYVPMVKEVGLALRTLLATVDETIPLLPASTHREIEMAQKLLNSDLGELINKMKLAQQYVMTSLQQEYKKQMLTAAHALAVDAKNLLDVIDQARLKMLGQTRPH
# * marks the source's active call; other numbers are inactive results; x = not tested or not shown.
SMILES,NFkB transloc inh,Rev-RRE block,IL1B NFkB pot,HUVEC tox IL1B,Measles CPE,FAK inh
Cc1cc(=O)[nH]c2ccccc12,8,9,-8,38,4,5
Cc1cc(C(=O)N/N=C/c2cccc([N+](=O)[O-])c2O)n[nH]1,x,x,x,x,17,x
COc1ccc(N2CCN(C(=O)Nc3ccc(S(=O)(=O)N(C)C)cc3)CC2)cc1,9,2,-9,-8,14,-9
O=C(CSc1nc2ccc(Cl)cc2[nH]1)NCCc1ccccc1,x,x,x,x,29*,x
Cc1ccc(Cn2c(N)c(S(=O)(=O)c3cccs3)c3nc4ccccc4nc32)cc1,-12,-2,12,2,x,-5
CCSC1=C(C#N)C(c2ccc3c(c2)OCO3)C2=C(CCCC2=O)N1 (stereo not given),-66,4,66*,6,60,2
Cc1ccc(NC(=O)COC(=O)CCC(=O)c2cccs2)cc1S(=O)(=O)N1CCOCC1,-48,8,48*,-18,16,5
COc1ccc(OC)c(C2C3=C(CCCC3=O)Nc3c2c(=O)n(C)c(=O)n3C)c1 (stereo not given),-22,4,22,86*,14,0
CCC(C)NCCOCCSc1ccc(Cl)cc1 (stereo not given),0,-5,0,-75,52*,4
CCCCCn1c(SCC2CCCO2)nc2cc(C(=O)N3CCC(C(N)=O)CC3)ccc2c1=O (stereo not given),-32,2,32,-32,55*,0
CCOC(=O)N1CCC(NC(=O)C2CCN(S(=O)(=O)c3cnc[nH]3)CC2)CC1,x,x,x,x,22,x
CC(=O)Oc1c(Cl)c(N2CCOCC2)c(OC(C)=O)c2ccccc12,x,x,x,x,7,x
COc1cc(S(=O)(=O)N2CCCCC2)ccc1NC(=O)c1ccccc1Cl,47*,12,-47,-36,4,-2
Cc1nc2n(n1)C(c1ccccc1)C1=C(CC(c3ccco3)CC1=O)N2 (stereo not given),-16,0,16,23,4,12
c1ccc2c(CCNc3ncnc4nc[nH]c34)cccc2c1,3,-5,-3,-33,7,21*
CCOC(=O)Nc1ccc(S(=O)(=O)Nc2cc(C)on2)cc1,-6,1,6,-31,16,-4
COc1ccc(C2OC(=O)CC2C(=O)NC2CCCC(C)C2C)cc1OC (stereo not given),-10,0,10,9,9,-2
COc1ccc(C(=O)N2CCCCC2)cc1S(=O)(=O)Nc1cccc(C(=O)O)c1,-3,8,3,-7,6,-2
Cc1ccc(C)c(NC2=NC3(CCCCC3)N=C(N)N2)c1,3,-6,-3,-41,6,-1
O=c1c2sccc2nc(SCc2ccc([N+](=O)[O-])cc2)n1Cc1ccccn1,x,x,x,x,5,x
CCCn1nnc(NC(=O)C(C)Oc2ccc(Cl)cc2Cl)n1 (stereo not given),-12,2,12,-22,47*,-2
C=CCNC(=S)N1CCN(CCN=CC2=C(O)CC(c3ccco3)CC2=O)CC1 (stereo not given),54*,-4,-54,93*,10,-1
CC(=O)NS(=O)(=O)c1ccc(NC(=O)C(Sc2ccccc2)c2ccccc2)cc1 (stereo not given),14,1,-14,-7,17,-3
CCC(c1nnnn1C1CCCC1)N1CCN(Cc2ccccc2)CC1 (stereo not given),3,6,-3,-15,5,0
Cc1cccc(OCC(O)CN2CC3(C)CC2CC(C)(C)C3)c1 (stereo not given),x,x,x,x,11,x
SMILES,NFkB transloc inh,Rev-RRE block,IL1B NFkB pot,HUVEC tox IL1B,Measles CPE,FAK inh
Cc1ccc(NC2=C(N3CCCCC3)C(=O)c3ccccc3C2=O)cc1,-18,2,8,9,9,15
CC(=O)c1ccc(NC(=O)C2Cc3ccccc3CN2C(=O)c2ccccc2)cc1 (stereo not given),x,x,x,x,9,x
CCCNC(=O)c1cccc(C(F)(F)F)c1,-10,-4,10,-124,27*,-7
CCc1ccc(N2CC(C(=O)Nc3nccs3)CC2=O)cc1 (stereo not given),-10,2,10,-115,35*,-8
Cc1cc(C(=O)O)cc(S(=O)(=O)N2CCOCC2)c1C,0,6,0,-38,5,2
Cc1ccc(C2=C/C(=C/c3cccnc3)C(=O)O2)c(C)c1,x,x,x,x,14,x
Cc1ccc(NC(=O)c2cc(NC(=O)CCC(=O)O)ccc2N2CCCCC2)cc1,5,0,-5,92*,8,-8
CCOc1ccc(/C(O)=C2/C(=O)C(=O)N(c3nc(C)c(C)s3)C2c2ccco2)cc1 (stereo not given),46*,7,-46,19,2,-3
CC(=O)Nc1ccccc1O,x,x,x,x,28,x
